Tests used:
Settings in all cases: in vivo
Brain [1] = test: Biodistribution in male Sprague-Dawley rat brain at 5 mg/kg, po administered as single dose measured after 0.5 hrs; format: ADME, organism-based; parameters: dose 5 mg/kg, dosed compound name [14C]-apixaban, route oral
Outline: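 Fasted male SD rats were dosed orally by gavage with a single 5 mg/kg (100 μCi/kg) dose of [14C]apixaban, formulated at 1.0 mg/mL and 20 μCi/mL in 0.5% Tween 80/Labrafil. One rat was euthanized per time point and the carcass frozen and sectioned at 40 µm. Brain was quantified by QWBA against [14C]glucose calibration standards, as µg eq/g (LLOQ 0.037 µg eq/g).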

Lung [2] = test: Biodistribution in male Sprague-Dawley rat lung at 5 mg/kg, po administered as single dose measured after 8 hrs; format: ADME, organism-based; parameters: dose 5 mg/kg, dosed compound name [14C]-apixaban, route oral
Outline: (§1)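 [14C]apixaban (1.0 mg/mL, 20 μCi/mL) in 0.5% Tween 80 in Labrafil, given by oral gavage at 100 μCi/kg to male rats (225-252 g) fasted overnight through 4 h post-dose. One rat per time point. Carcasses frozen in hexane/dry ice and cut into 40 µm sagittal sections. QWBA read on phosphor plates against [14C]glucose standards, reported as µg eq/g. LLOQ 0.037 µg eq/g.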

Thymus = test: Biodistribution in female Sprague-Dawley rat thymus at 5 mg/kg, po administered as single dose measured after 24 hrs; format: ADME, organism-based; parameters: dose 5 mg/kg, dosed compound name [14C]-apixaban, route oral
Outline: (§2)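 Quantitative whole-body autoradiography was run after a single 5 mg/kg (100 μCi/kg) oral gavage to fasted female or pregnant SD rats, one rat per time point. Carcasses were frozen in hexane/dry ice, and 40 µm sagittal sections were dried at −20°C for at least 48 h. Sections were exposed to a phosphor plate alongside [14C]glucose standards (0.001–6.5 µCi/g). Results are µg eq/g, with LLOQ 0.037 µg eq/g.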

Adrenal gland [3] = test: Biodistribution in female Sprague-Dawley rat adrenal gland at 5 mg/kg, po administered as single dose measured after 8 hrs; format: ADME, organism-based; parameters: dose 5 mg/kg, dosed compound name [14C]-apixaban, route oral
Outline: (§3)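 [¹⁴C]Apixaban given by oral gavage at 5 mg/kg (100 μCi/kg) in 0.5% Tween 80 in Labrafil (1.0 mg/mL dosing solution) to rats fasted overnight through 4 h post-dose. One rat per time point; carcass frozen in hexane/dry ice. Quantitative whole-body autoradiography used 40 µm sagittal sections and a phosphor imaging plate calibrated with [¹⁴C]glucose standards (0.001–6.5 μCi/g). Read-out in µg eq apixaban/g; LLOQ 0.037 μg eq/g.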

Muscle tissue [4] = test: Biodistribution in male Sprague-Dawley rat muscle at 5 mg/kg, po administered as single dose measured after 24 hrs; format: ADME, organism-based; parameters: dose 5 mg/kg, dosed compound name [14C]-apixaban, route oral; outline: as §1
Harderian gland = test: Biodistribution in male Sprague-Dawley rat harderian gland at 5 mg/kg, po administered as single dose measured after 72 hrs; format: ADME, organism-based; parameters: dose 5 mg/kg, dosed compound name [14C]-apixaban, route oral
Outline: (§4)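 Fasted male SD rats (225-252 g) each received one oral gavage dose of [14C]apixaban, 5 mg/kg (100 μCi/kg), in 0.5% Tween 80/Labrafil vehicle. One rat was killed per time point, from 0.5 to 168 h. Frozen carcasses were cut into 40 µm sagittal whole-body sections and read by QWBA phosphor imaging against [14C]glucose calibrants. Results are in µg apixaban eq/g; BLQ <0.037 µg eq/g.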

Liver [5] = test: Biodistribution in male Sprague-Dawley rat liver at 5 mg/kg, po administered as single dose measured after 72 hrs; format: ADME, organism-based; parameters: dose 5 mg/kg, dosed compound name [14C]-apixaban, route oral; outline: as §4
Brain [6] = test: Biodistribution in male Sprague-Dawley rat brain at 5 mg/kg, po administered as single dose measured after 1 hr; format: ADME, organism-based; parameters: dose 5 mg/kg, dosed compound name [14C]-apixaban, route oral
Pancreas [7] = test: Biodistribution in male Sprague-Dawley rat pancreas at 5 mg/kg, po administered as single dose measured after 1 hr; format: ADME, organism-based; parameters: dose 5 mg/kg, dosed compound name [14C]-apixaban, route oral; outline: as §1
Adrenal gland [8] = test: Biodistribution in male Sprague-Dawley rat adrenal gland at 5 mg/kg, po administered as single dose measured after 4 hrs; format: ADME, organism-based; parameters: dose 5 mg/kg, dosed compound name [14C]-apixaban, route oral; outline: as §3
Brain [9] = test: Biodistribution in male Sprague-Dawley rat brain at 5 mg/kg, po administered as single dose measured after 4 hrs; format: ADME, organism-based; parameters: dose 5 mg/kg, dosed compound name [14C]-apixaban, route oral
Pancreas [10] = test: Biodistribution in male Sprague-Dawley rat pancreas at 5 mg/kg, po administered as single dose measured after 4 hrs; format: ADME, organism-based; parameters: dose 5 mg/kg, dosed compound name [14C]-apixaban, route oral; outline: as §1
Rattus norvegicus [11] = test: Biodistribution in male Sprague-Dawley rat pituitary gland at 5 mg/kg, po administered as single dose measured after 4 hrs; format: ADME, organism-based; parameters: dose 5 mg/kg, dosed compound name [14C]-apixaban, route oral
Rattus norvegicus [12] = test: Biodistribution in pregnant Sprague-Dawley rat pituitary gland at 5 mg/kg, po administered as single dose measured after 8 hrs; format: ADME, organism-based; parameters: dose 5 mg/kg, dosed compound name [14C]-apixaban, route oral
Liver [13] = test: Biodistribution in pregnant Sprague-Dawley rat liver at 5 mg/kg, po administered as single dose measured after 24 hrs; format: ADME, organism-based; parameters: dose 5 mg/kg, dosed compound name [14C]-apixaban, route oral
Lung [14] = test: Biodistribution in female Sprague-Dawley rat lung at 5 mg/kg, po administered as single dose measured after 0.5 hrs; format: ADME, organism-based; parameters: dose 5 mg/kg, dosed compound name [14C]-apixaban, route oral; outline: as §3
Heart [15] = test: Biodistribution in female Sprague-Dawley rat heart at 5 mg/kg, po administered as single dose measured after 0.5 hrs; format: ADME, organism-based; parameters: dose 5 mg/kg, dosed compound name [14C]-apixaban, route oral; outline: as §3
Blood = test: AUC (0 to infinity) in female Sprague-Dawley rat blood at 5 mg/kg, po administered as single dose; format: ADME, organism-based; parameters: time infinity, dose 5 mg/kg, dosed compound name [14C]-apixaban, route oral
[16] = Drug level in lactating Sprague-Dawley rat milk at 5 mg/kg, po administered as single dose after 0.5 hrs; format: ADME, organism-based; parameters: dose 5 mg/kg, dosed compound name [14C]-apixaban, route oral
Rattus norvegicus [17] = test: Biodistribution in fetal blood of pregnant Sprague-Dawley rat at 5 mg/kg, po administered as single dose measured after 24 hrs; format: ADME, organism-based; parameters: dose 5 mg/kg, dosed compound name [14C]-apixaban, route oral; outline: as §2
Heart [18] = test: Biodistribution in female Sprague-Dawley rat heart at 5 mg/kg, po administered as single dose measured after 72 hrs; format: ADME, organism-based; parameters: dose 5 mg/kg, dosed compound name [14C]-apixaban, route oral; outline: as §2
Rattus norvegicus [19] = test: Biodistribution in pregnant Sprague-Dawley rat bone marrow at 5 mg/kg, po administered as single dose measured after 4 hrs; format: ADME, organism-based; parameters: dose 5 mg/kg, dosed compound name [14C]-apixaban, route oral
Rattus norvegicus [20] = test: Biodistribution in pregnant Sprague-Dawley rat pituitary gland at 5 mg/kg, po administered as single dose measured after 4 hrs; format: ADME, organism-based; parameters: dose 5 mg/kg, dosed compound name [14C]-apixaban, route oral
Rattus norvegicus [21] = test: Biodistribution in pregnant Sprague-Dawley rat salivary gland at 5 mg/kg, po administered as single dose measured after 4 hrs; format: ADME, organism-based; parameters: dose 5 mg/kg, dosed compound name [14C]-apixaban, route oral
Rattus norvegicus [22] = test: Biodistribution in female Sprague-Dawley rat brown fat at 5 mg/kg, po administered as single dose measured after 1 hr; format: ADME, organism-based, Brown adipose tissue; parameters: dose 5 mg/kg, dosed compound name [14C]-apixaban, route oral
Outline: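 [14C]apixaban (20 μCi/mL in dosing solution) in 0.5% Tween 80 in Labrafil given by oral gavage to fasted female rats, 206-213 g, at 100 μCi/kg. One rat per time point was euthanized and snap-frozen. Sagittal 40 µm whole-body sections were read by QWBA phosphor imaging against [14C]glucose standards. Results are in µg eq apixaban/g, with LLOQ 0.037 μg eq/g.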

Rattus norvegicus [23] = test: Biodistribution in pregnant Sprague-Dawley rat salivary gland at 5 mg/kg, po administered as single dose measured after 0.5 hrs; format: ADME, organism-based; parameters: dose 5 mg/kg, dosed compound name [14C]-apixaban, route oral
Spleen = test: Biodistribution in pregnant Sprague-Dawley rat spleen at 5 mg/kg, po administered as single dose measured after 0.5 hrs; format: ADME, organism-based; parameters: dose 5 mg/kg, dosed compound name [14C]-apixaban, route oral
Rattus norvegicus [24] = test: Biodistribution in fetal brain of pregnant Sprague-Dawley rat at 5 mg/kg, po administered as single dose measured after 0.5 hrs; format: ADME, organism-based; parameters: dose 5 mg/kg, dosed compound name [14C]-apixaban, route oral
Outline: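 Pregnant SD rats received a single oral gavage of [14C]apixaban at 5 mg/kg (100 μCi/kg; 1.0 mg/mL, 20 μCi/mL in 0.5% Tween 80/Labrafil) after fasting, one dam per time point. Frozen carcasses were cut into 40 µm sagittal sections and read by phosphor-imaging QWBA against [14C]glucose standards. Fetal tissue radioactivity is reported as µg eq/g, with LLOQ 0.037 µg eq/g.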

Muscle tissue [25] = test: Biodistribution in pregnant Sprague-Dawley rat muscle at 5 mg/kg, po administered as single dose measured after 1 hr; format: ADME, organism-based; parameters: dose 5 mg/kg, dosed compound name [14C]-apixaban, route oral

SMILES: COc1ccc(-n2nc(C(N)=O)c3c2C(=O)N(c2ccc(N4CCCC[14C]4=O)cc2)CC3)cc1
- Radiolabel recovery (Brain [1]): 0.05 ugequiv/g
- Radiolabel recovery (Lung [2]): 0.14 ugequiv/g
- Radiolabel recovery (Thymus): Not detected assumed BLQ
- Radiolabel recovery (Adrenal gland [3]): 0.3 ugequiv/g
- Radiolabel recovery (Muscle tissue [4]): < 0.037 ugequiv/g
- Radiolabel recovery (Harderian gland): Not detected assumed BLQ
- Radiolabel recovery (Liver [5]): Not detected assumed BLQ
- Radiolabel recovery (Brain [6]): < 0.037 ugequiv/g
- Radiolabel recovery (Pancreas [7]): 0.62 ugequiv/g
- Radiolabel recovery (Adrenal gland [8]): 0.76 ugequiv/g
- Radiolabel recovery (Brain [9]): < 0.037 ugequiv/g
- Radiolabel recovery (Pancreas [10]): 0.55 ugequiv/g
- Radiolabel recovery (Rattus norvegicus [11]): 0.37 ugequiv/g
- Radiolabel recovery (Rattus norvegicus [12]): 0.19 ugequiv/g
- Radiolabel recovery (Liver [13]): 0.12 ugequiv/g
- Radiolabel recovery (Lung [14]): 0.43 ugequiv/g
- Radiolabel recovery (Heart [15]): 0.37 ugequiv/g
- AUC (Blood): 3780 ngequiv.hr/g
- Radiolabel recovery [16]: 2.75 µg/mL
- Radiolabel recovery (Rattus norvegicus [17]): Not detected assumed BLQ
- Radiolabel recovery (Heart [18]): Not detected assumed BLQ
- Radiolabel recovery (Rattus norvegicus [19]): 0.46 ugequiv/g
- Radiolabel recovery (Rattus norvegicus [20]): 0.75 ugequiv/g
- Radiolabel recovery (Rattus norvegicus [21]): 1.03 ugequiv/g
- Radiolabel recovery (Rattus norvegicus [22]): 0.77 ugequiv/g
- Radiolabel recovery (Rattus norvegicus [23]): 0.73 ugequiv/g
- Radiolabel recovery (Spleen): 0.46 ugequiv/g
- Radiolabel recovery (Rattus norvegicus [24]): < 0.037 ugequiv/g
- Radiolabel recovery (Muscle tissue [25]): 0.46 ugequiv/g

Source: ChEMBL document CHEMBL3525963, “Tissue distribution and elimination of [14C]apixaban in rats” (Drug Metab Dispos, 2011)
